{"data": "Assay results collected from several papers", "cell line": "PC-3", "observed": "cell growth or viability", "note": "Lines come from different studies, so protocols differ."}
{"Compound": "CC(=O)O[C@H]1C(=O)[C@@]2(C)[C@H]([C@H](OC(=O)c3ccccc3)[C@]3(O)C[C@H](OC(=O)[C@H](O)[C@@H](NC(=O)c4ccccc4)c4ccccc4)C(C)=C1C3(C)C)[C@]1(OC(C)=O)CO[C@@H]1C[C@@H]2O", "assay": "MTS", "setting": "72 h", "IC50": "0.0004 µM"}
{"Compound": "CC1(P2(=O)CCCCC2)CCCCC1", "assay": "MTT", "setting": "72 h", "IC50": "> 100 µM"}
{"Compound": "CC(=O)O[C@H]1[C@H](OC(C)=O)[C@@H](Nc2cc3cccnc3c3ncccc23)OC[C@@H]1OC(C)=O", "assay": "MTT", "setting": "48 h, dark", "IC50": "1.4 µM"}
{"Compound": "NS(=O)(=O)c1ccc(-n2nc(C(=O)NN=Cc3ccc(O)cc3)cc2-c2ccccc2)cc1", "assay": "fluorescence", "setting": "48 h", "IC50": "17.2 µM"}
{"Compound": "CC1=CC(=O)C(C(C)C)=CC1=O", "assay": "SRB", "setting": "48 h", "IC50": "12.8 µM"}
{"Compound": "CC(=NNC(=O)c1cc(-c2ccccc2)n(-c2ccc(S(N)(=O)=O)cc2)n1)c1ccc(Br)cc1", "assay": "fluorescence", "setting": "48 h", "IC50": "48 µM"}
{"Compound": "CS(=O)(=O)NCCCCN=C=S", "assay": "MTT", "setting": "24 h", "IC50": "25.4 µM"}
{"Compound": "NS(=O)(=O)c1ccc(-n2nc(C(=O)NN3C(=O)c4ccccc4C3=O)cc2-c2ccccc2)cc1", "assay": "fluorescence", "setting": "48 h", "IC50": "54.4 µM"}
{"Compound": "Nc1cc2cccnc2c2ncccc12", "assay": "MTT", "setting": "48 h, dark", "IC50": "6.2 µM"}
{"Compound": "O=C1/C(=C/c2ccc3ccccc3c2O)NC(=S)N1c1ccccc1", "assay": "MTT", "IC50": "6.04 µg/mL"}
{"Compound": "COc1cc(C(=O)c2nc(-c3cccc4[nH]ccc34)cs2)cc(OC)c1OC", "assay": "MTS", "setting": "72 h", "IC50": "0.0065 µM"}
{"Compound": "NS(=O)(=O)c1ccc(-n2nc(C(=O)NN=Cc3cccnc3)cc2-c2ccccc2)cc1", "assay": "fluorescence", "setting": "48 h", "IC50": "38.6 µM"}
{"Compound": "COc1cc(C(=O)c2nc(-c3cccc4[nH]cnc34)c[nH]2)cc(OC)c1OC", "assay": "MTS", "setting": "72 h", "IC50": "0.0158 µM"}
{"Compound": "COc1ccc(C=NNC(=O)c2cc(-c3ccccc3)n(-c3ccc(S(N)(=O)=O)cc3)n2)cc1OC", "assay": "fluorescence", "setting": "48 h", "IC50": "27.1 µM"}
{"Compound": "CC1(P2(=O)CCCCC2)C=CCC=C1", "assay": "MTT", "setting": "72 h", "IC50": "> 100 µM"}
{"Compound": "COc1cc(C(=O)c2nc(-c3cccc4[nH]ccc34)c[nH]2)cc2c1OC=CO2", "assay": "MTS", "setting": "72 h", "IC50": "0.0102 µM"}
{"Compound": "O=c1[nH]cc(F)c(=O)[nH]1", "assay": "MTT", "setting": "72 h", "IC50": "> 360 µM"}
{"Compound": "COc1cc(C(=O)c2nc(-c3cccc4c3CCN4)c[nH]2)cc(OC)c1OC", "assay": "MTS", "setting": "72 h", "IC50": "0.022 µM"}
{"Compound": "CC(C)c1ccc(/C=C2\\N=C(SCC(=O)O)N(c3ccccc3)C2=O)cc1", "assay": "MTT", "IC50": "50 µg/mL"}
